These results are taken from PubChem BioAssay.

Active and inactive are the calls of the source.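 The calls were made as follows, unless noted: active = viability loss from added drug above about 55%, and viability with drug at most 40%, in both replicates (limit read from the data, passing the limit was not always enough); inconclusive = both conditions met in only one replicate; inactive = neither replicate meets both conditions.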

Test [1] can be described thus: reducers of endogenous Her2 protein level, primary screen, SKBR3 breast tumor cells, AlphaScreen, ATP viability (AID 461;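 active = Her2 level under about 52% in both replicate screens, with viability over 70% of control, limit read from the data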;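 as to Her2 level: lower value means less Her2 protein in the cells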;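 as to viability: percent of carrier control wells set as 100% viability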). The following applies: 18-24 h, measured here: SKBR3 viability, ATP luminescence, at 10 µM. A general note: In Alpha technology, singlet oxygen from a donor bead excites a nearby acceptor bead.
The target of test [2] is Receptor tyrosine-protein kinase erbB-2 (Homo sapiens) (UniProt P04626). The description is as above. The following applies: 18-24 h, at 10 µM, stronger effect = lower value.
Chain of Receptor tyrosine-protein kinase erbB-2 (Homo sapiens) (P04626 whole entry, looked up): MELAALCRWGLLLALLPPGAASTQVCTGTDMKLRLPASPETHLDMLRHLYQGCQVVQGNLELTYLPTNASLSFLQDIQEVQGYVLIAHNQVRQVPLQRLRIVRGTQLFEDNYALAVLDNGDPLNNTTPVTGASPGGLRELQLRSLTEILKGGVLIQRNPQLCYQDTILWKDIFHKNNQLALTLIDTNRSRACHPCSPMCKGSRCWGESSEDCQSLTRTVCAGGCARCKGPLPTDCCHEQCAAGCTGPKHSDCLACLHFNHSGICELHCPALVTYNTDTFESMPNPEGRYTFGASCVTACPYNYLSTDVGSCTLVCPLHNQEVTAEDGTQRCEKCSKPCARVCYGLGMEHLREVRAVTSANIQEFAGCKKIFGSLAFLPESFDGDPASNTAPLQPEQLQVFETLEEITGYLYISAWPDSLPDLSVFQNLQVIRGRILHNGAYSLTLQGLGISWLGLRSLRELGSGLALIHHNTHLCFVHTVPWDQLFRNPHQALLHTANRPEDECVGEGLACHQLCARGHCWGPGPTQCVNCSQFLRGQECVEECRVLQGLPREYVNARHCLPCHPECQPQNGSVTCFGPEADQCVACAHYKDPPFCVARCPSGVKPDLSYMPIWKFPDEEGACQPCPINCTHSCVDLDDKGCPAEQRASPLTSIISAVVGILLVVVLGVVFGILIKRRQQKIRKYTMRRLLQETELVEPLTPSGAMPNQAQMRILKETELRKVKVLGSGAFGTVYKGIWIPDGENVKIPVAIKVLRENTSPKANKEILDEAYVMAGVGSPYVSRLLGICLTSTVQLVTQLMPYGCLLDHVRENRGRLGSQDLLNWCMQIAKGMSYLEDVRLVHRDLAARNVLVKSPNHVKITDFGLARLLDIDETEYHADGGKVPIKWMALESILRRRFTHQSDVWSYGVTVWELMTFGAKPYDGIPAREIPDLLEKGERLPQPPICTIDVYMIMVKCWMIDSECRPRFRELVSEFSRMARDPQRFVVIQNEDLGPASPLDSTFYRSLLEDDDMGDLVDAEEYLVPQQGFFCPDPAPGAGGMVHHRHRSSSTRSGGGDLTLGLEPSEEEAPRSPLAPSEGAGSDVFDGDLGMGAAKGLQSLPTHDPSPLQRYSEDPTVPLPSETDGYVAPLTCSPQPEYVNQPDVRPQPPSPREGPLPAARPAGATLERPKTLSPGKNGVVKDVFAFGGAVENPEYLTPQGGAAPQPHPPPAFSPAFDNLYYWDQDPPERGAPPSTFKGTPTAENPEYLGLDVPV
Test [3] can be described thus: SK-BR-3 cell growth inhibitors, pilot screen, 24 h, human (AID 572;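 active = viability at or below 10% of carrier control in both of two separate runs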;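 also: compound exposure lasted between 18 and 24 h rather than exactly 24 h; 100% = carrier-treated control wells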). The following applies: SK-BR-3 viability, CellTiter-Glo luminescence, at 10 µM, stronger effect = lower value. (In general: ATP-based viability assays read luminescence as a measure of living cells.)
A short description of test [4]: HUVEC growth inhibition – cell-based, human, primary screen (AID 575;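 active = viability at or below 30% in both replicate assays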;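 also: 100% = median of untreated cell wells with 0.1% DMSO on each plate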). The following applies: HUVEC proliferation, CellTiter-Glo luminescence, 72 h; at 10 µM; stronger effect = lower value. The procedure, abridged: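 Assay system: Primary human umbilical vein endothelial cells | Quantity: 1250 cells per well | Medium: Supplemented EBM, 2% fetal bovine serum | Detection: CellTiter-Glo luminescence measuring cellular ATP | Read-out: % viability vs DMSO wells | Plate: Collagen-coated 384-well format | Times: 72 h exposure, 37 °C, 5% CO2, 30 min RT equilibration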

Test [5] is described as follows: reversal of MRP1-mediated doxorubicin resistance, pilot screen, H69AR cells, doxorubicin co-treatment (AID 601). The following applies: CellTiter-Glo, 72 h, at 10 µM; for differential viability (reversal): stronger effect = higher value.
A short description of test [6]: 384-well plate pilot, post-Golgi transport modulator project, inhibition of yeast transport mutant growth (AID 636; in the data active = inhibition above about 31%). The following applies: absorbance 615 nm, about 18 h, stronger effect = higher value.
Test [7] is described as follows: growth suppression of yeast trafficking mutant, preliminary HTS, modulators of trafficking downstream of Golgi apparatus project, 1536-format plate, OD 615 nm (AID 637; in the data active = inhibition above about 30%). Conditions: yeast transport mutant growth, absorbance 615 nm, 18 h; stronger effect = higher value.
Setting [8] is: H69AR cells + 2 uM doxorubicin, measured here: viability with 2 uM doxorubicin, stronger effect = lower value.
Setting [9] is: H69AR cells, compound alone cytotoxicity.

`CC(C)Cn1c(=O)c(C(=O)NCc2ccccn2)c(O)c2ccccc21`: the viability (usually a read-out of living cells in per cent, often relative to untreated cells) in test [1] was 110%; in test [3] it was 110% (inactive); in test [4], 61.4% (inactive); in test [5] (setting [8]), 67.3%; in test [5] (setting [9]) it was 52.3%. Besides, the Her2 level in test [2] was 78.5% (inactive). Also, the differential viability (reversal) in test [5] (H69AR cells + 2 uM doxorubicin) was -15% (inactive). The figures for the inhibition in test [6] and in test [7] were -7.43% (inactive) and -3.17% (inactive), respectively.
As to `O=C(CSc1nnc2scc(-c3ccccc3)n12)Nc1nsc(-c2ccccc2)n1`, the viability in test [1] was 82.5%; in test [3] it was 82.5% (inactive); in test [4], 70.3% (inactive); in test [5] (setting [8]), 75.2%; in test [5] (setting [9]) it was 61.1%. In addition, the Her2 level in test [2] is 78% (inactive). The differential viability (reversal) in test [5] (H69AR cells + 2 uM doxorubicin) was -14.1% (inactive). For the same compound, the inhibition (commonly the drop in the measured response relative to a control, in per cent) in test [6] was -6.53% (inactive); in test [7], 0.48% (inactive).
With `Cc1cccc(N2CCN(C(=O)c3ccc(NS(=O)(=O)c4c(C)noc4C)cc3)CC2)c1C`, the viability in test [1] is 98%; in test [3], 98% (inactive); in test [4], 68.2% (inactive); in test [5] (setting [8]) it was 46.2%; in test [5] (setting [9]) it was 59.8%. Besides, the Her2 level in test [2] was 106% (inactive). Besides, in test [5] (H69AR cells + 2 uM doxorubicin), the differential viability (reversal) was 13.6% (inactive). Moreover, the inhibition in test [6] is -3.68% (inactive); in test [7], 2% (inactive).
Turning to `CSc1nc(N)nc(SCCS(=O)(=O)c2ccc(Cl)cc2)c1C#N`, the viability was 90.5% in test [1]; 90.5% (inactive) in test [3]; 56.6% (inactive) in test [4]; 34.2% in test [5] (setting [8]); 26.9% in test [5] (setting [9]). Besides, the Her2 level in test [2] was 68% (inactive). Also, in test [5] (H69AR cells + 2 uM doxorubicin), the differential viability (reversal) was -7.24% (inactive). Moreover, the inhibition in test [6] is -3.47% (inactive); in test [7] it was -3.65% (inactive).
Turning to `COc1cccc(C(=O)Nc2c(C(N)=O)oc3ccccc23)c1`, the viability is 86.5% in test [1]; 86.5% (inactive) in test [3]; 65.9% (inactive) in test [4]; 62.4% in test [5] (setting [8]); 48.7% in test [5] (setting [9]). For the same compound, the Her2 level in test [2] is 69% (inactive). Also, in test [5] (H69AR cells + 2 uM doxorubicin), the differential viability (reversal) is -13.6% (inactive). Further, the inhibition was -5.33% (inactive) in test [6] and 3% (inactive) in test [7].
Regarding `CC(C)(C)n1nnnc1C(c1ccccc1)N1CCc2ccccc2C1` (stereo not given), the viability is 107% in test [1]; 107% (inactive) in test [3]; 42% (inactive) in test [4]; 43.4% in test [5] (setting [8]); 49.3% in test [5] (setting [9]). In test [2], the Her2 level is 82% (inactive). Also, in test [5] (H69AR cells + 2 uM doxorubicin), the differential viability (reversal) was 5.93% (inactive). Moreover, the inhibition in test [6] was -7.26% (inactive); in test [7] it was -2.7% (inactive).
Take `CCN(CC)CC(=O)Nc1ccc(-c2nc3cc(NC(=O)CN(CC)CC)ccc3o2)cc1`: the viability was 91% in test [1]; 91% (inactive) in test [3]; 3.96% (active) in test [4]; 58.6% in test [5] (setting [8]); 44.2% in test [5] (setting [9]). In test [2], the Her2 level is 82.5% (inactive). Further, the differential viability (reversal) in test [5] (H69AR cells + 2 uM doxorubicin) was -14.4% (inactive). For the same compound, the inhibition was -2.13% (inactive) in test [6] and -9.34% (inactive) in test [7].
Turning to `COc1cccc(Cn2c(-c3nonc3N)nc3ccccc32)c1`, the viability was 93.5% in test [1]; 93.5% (inactive) in test [3]; 58.2% (inactive) in test [4]; 62.7% in test [5] (setting [8]); 16% in test [5] (setting [9]). Besides, the Her2 level in test [2] is 82% (inactive). Further, the differential viability (reversal) in test [5] (H69AR cells + 2 uM doxorubicin) is -46.7% (inactive). In addition, the inhibition was -2.6% (inactive) in test [6] and -2.06% (inactive) in test [7].
Take `CCOc1ccccc1-n1nnnc1SCC(=O)Nc1cc2oc3ccccc3c2cc1OC`: the viability was 68.5% in test [1]; 68.5% (inactive) in test [3]; 63.6% (inactive) in test [4]; 54.7% in test [5] (setting [8]); 43.6% in test [5] (setting [9]). Besides, in test [2], the Her2 level is 102% (inactive). The differential viability (reversal) in test [5] (H69AR cells + 2 uM doxorubicin) was -11.1% (inactive). The inhibition in test [6] is 4.16% (inactive); in test [7], -9.05% (inactive).
`CC(C)C(=O)Nc1ccc(C(=O)NCc2cccnc2)cc1`: the viability is 107% in test [1]; 107% (inactive) in test [3]; 118% (inactive) in test [4]; 72.5% in test [5] (setting [8]); 10.8% in test [5] (setting [9]). The Her2 level in test [2] is 108% (inactive). Also, the differential viability (reversal) in test [5] (H69AR cells + 2 uM doxorubicin) is -61.7% (inactive). Further, the inhibition is 4.42% (inactive) in test [6] and -7.14% (inactive) in test [7].
On to `CCOC(=O)c1sc2nc(SCC(=O)NCc3ccco3)n(Cc3ccccc3)c(=O)c2c1C`, for which the viability was 90.5% in test [1]; 90.5% (inactive) in test [3]; 82% (inactive) in test [4]; 33% in test [5] (setting [8]); 46% in test [5] (setting [9]). For the same compound, the Her2 level in test [2] is 84% (inactive). Further, the differential viability (reversal) in test [5] (H69AR cells + 2 uM doxorubicin) was 13% (inactive). Also, the inhibition is -5.68% (inactive) in test [6] and 0.98% (inactive) in test [7].
As for `CCc1cc2c(=O)c(-c3ccc4c(c3)OCCO4)coc2cc1OC(=O)c1ccco1`, the viability is 72.5% in test [1]; 72.5% (inactive) in test [3]; 64.3% (inactive) in test [4]; 63.9% in test [5] (setting [8]); 50.5% in test [5] (setting [9]). In addition, in test [2], the Her2 level is 68% (inactive). The differential viability (reversal) in test [5] (H69AR cells + 2 uM doxorubicin) is -13.3% (inactive). Besides, the inhibition is -3.29% (inactive) in test [6] and 2.79% (inactive) in test [7].
On to `Cc1c(NC(=O)c2ccc(=O)oc2)c(=O)n(-c2ccccc2)n1C`, for which the viability was 96.5% in test [1]; 96.5% (inactive) in test [3]; 90.9% (inactive) in test [4]; 67.2% in test [5] (setting [8]); 48.5% in test [5] (setting [9]). For the same compound, the Her2 level in test [2] is 89% (inactive). The differential viability (reversal) in test [5] (H69AR cells + 2 uM doxorubicin) was -18.7% (inactive). For the same compound, the inhibition was -4.8% (inactive) in test [6] and -0.32% (inactive) in test [7].
`Cc1ccccc1OCC(O)CN` (stereo not given): the viability in test [1] is 74%; in test [3], 74% (inactive); in test [4], 15.3% (active); in test [5] (setting [8]), 25%; in test [5] (setting [9]) it was 19.3%. Also, the Her2 level in test [2] is 90% (inactive). For the same compound, in test [5] (H69AR cells + 2 uM doxorubicin), the differential viability (reversal) was -5.69% (inactive). The inhibition in test [6] is 3.64% (inactive); in test [7], -6.03% (inactive).
`COc1ccc(OCC(=O)N2CCN(C(=O)COc3ccc(Br)cc3)CC2)cc1`: the viability in test [1] is 84.5%; in test [3], 84.5% (inactive); in test [4], 81.3% (inactive); in test [5] (setting [8]) it was 40.4%; in test [5] (setting [9]) it was 47.6%. In test [2], the Her2 level was 95.5% (inactive). In addition, the differential viability (reversal) in test [5] (H69AR cells + 2 uM doxorubicin) was 7.19% (inactive). Also, the inhibition in test [6] was -2.67% (inactive); in test [7] it was 3.71% (inactive).
